According to the M2OR odorant receptor database:

What was measured:
Settings in all cases: stereoisomer not certain
OR10G2 (Homo sapiens) = target: T1, OR10G2 (Homo sapiens) (UniProt Q8NGC3)
T1 sequence (whole entry): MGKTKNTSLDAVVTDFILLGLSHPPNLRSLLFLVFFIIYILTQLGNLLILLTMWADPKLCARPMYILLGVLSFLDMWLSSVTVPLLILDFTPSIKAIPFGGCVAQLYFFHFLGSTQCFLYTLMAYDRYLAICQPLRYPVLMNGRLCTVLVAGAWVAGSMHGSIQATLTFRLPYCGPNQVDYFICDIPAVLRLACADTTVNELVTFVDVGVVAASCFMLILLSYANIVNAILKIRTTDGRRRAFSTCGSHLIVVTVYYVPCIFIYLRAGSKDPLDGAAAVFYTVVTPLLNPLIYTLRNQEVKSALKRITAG
Outline: (§1)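 Each entry records the cell line, G-protein, co-transfected protein and tags used. Methods varied with the source, often transient luciferase assays in mammalian cell lines. A receptor–molecule pair is called responsive (active) if the original authors judged its signal statistically different from baseline and non-responsive (inactive) otherwise.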

OR10G3 (Homo sapiens) = target: T2, OR10G3 (Homo sapiens) (UniProt Q8NGC4)
T2 sequence (whole entry): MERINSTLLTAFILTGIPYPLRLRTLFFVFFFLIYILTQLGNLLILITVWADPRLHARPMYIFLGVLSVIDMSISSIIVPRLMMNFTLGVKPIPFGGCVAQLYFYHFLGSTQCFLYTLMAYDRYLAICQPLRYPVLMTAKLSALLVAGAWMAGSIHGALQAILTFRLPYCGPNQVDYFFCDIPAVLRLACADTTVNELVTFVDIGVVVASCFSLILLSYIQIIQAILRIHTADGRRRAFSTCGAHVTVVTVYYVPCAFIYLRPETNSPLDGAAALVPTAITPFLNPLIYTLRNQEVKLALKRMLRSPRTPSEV
Outline: as §1

OR10G4 (Homo sapiens) = target: T3, OR10G4 (Homo sapiens) (UniProt Q8NGN3)
T3 sequence (whole entry): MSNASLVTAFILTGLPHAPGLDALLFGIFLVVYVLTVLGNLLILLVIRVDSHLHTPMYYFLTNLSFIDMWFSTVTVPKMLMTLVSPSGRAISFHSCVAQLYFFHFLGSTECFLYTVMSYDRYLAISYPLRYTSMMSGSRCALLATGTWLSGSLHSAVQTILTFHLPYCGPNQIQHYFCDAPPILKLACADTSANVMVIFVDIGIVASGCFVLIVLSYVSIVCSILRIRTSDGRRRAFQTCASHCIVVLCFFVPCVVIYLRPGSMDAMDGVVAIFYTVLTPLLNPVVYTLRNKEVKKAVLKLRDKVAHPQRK
Outline: as §1

OR10G6 (Homo sapiens) = target: T4, OR10G6 (Homo sapiens) (UniProt Q8NH81)
T4 sequence (whole entry): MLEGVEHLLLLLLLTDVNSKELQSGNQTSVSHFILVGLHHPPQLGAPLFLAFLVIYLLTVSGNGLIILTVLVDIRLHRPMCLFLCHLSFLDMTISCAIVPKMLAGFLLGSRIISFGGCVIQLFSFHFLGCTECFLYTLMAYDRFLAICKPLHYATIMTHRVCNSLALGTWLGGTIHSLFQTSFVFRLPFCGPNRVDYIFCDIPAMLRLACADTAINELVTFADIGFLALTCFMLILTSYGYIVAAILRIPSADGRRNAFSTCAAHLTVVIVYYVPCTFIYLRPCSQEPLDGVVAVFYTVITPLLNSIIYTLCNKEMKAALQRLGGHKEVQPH
Outline: as §1

OR10G7 (Homo sapiens) = target: T5, OR10G7 (Homo sapiens) (UniProt Q8NGN6)
T5 sequence (whole entry): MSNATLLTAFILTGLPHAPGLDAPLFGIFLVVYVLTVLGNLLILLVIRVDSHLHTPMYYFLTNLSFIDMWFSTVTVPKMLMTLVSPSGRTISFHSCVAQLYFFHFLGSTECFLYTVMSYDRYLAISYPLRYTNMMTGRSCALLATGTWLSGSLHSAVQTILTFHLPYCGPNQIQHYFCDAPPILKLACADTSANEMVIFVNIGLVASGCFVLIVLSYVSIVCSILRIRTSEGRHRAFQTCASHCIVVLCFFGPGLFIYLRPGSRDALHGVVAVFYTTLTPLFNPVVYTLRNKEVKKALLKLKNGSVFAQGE
Outline: as §1

OR10G8 (Homo sapiens) = target: T6, OR10G8 (Homo sapiens) (UniProt Q8NGN5)
T6 sequence (whole entry): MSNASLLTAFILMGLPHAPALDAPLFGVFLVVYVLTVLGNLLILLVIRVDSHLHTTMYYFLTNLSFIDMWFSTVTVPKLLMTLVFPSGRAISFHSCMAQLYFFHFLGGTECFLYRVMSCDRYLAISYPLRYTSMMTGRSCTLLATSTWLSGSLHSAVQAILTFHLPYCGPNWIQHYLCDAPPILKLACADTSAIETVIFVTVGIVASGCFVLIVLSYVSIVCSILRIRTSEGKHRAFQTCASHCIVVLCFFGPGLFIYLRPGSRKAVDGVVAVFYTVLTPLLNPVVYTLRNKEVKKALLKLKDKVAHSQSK
Outline: as §1

OR10G9 (Homo sapiens) = target: T7, OR10G9 (Homo sapiens) (UniProt Q8NGN4)
T7 sequence (whole entry): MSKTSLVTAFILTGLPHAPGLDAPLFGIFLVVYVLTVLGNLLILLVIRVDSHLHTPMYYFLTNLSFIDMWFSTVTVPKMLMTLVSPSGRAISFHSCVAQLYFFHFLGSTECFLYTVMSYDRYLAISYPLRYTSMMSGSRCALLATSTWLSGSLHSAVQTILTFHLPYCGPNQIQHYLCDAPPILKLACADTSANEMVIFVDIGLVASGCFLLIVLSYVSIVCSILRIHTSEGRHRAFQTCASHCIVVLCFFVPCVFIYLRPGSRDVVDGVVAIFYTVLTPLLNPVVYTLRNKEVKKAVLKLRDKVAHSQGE
Outline: as §1

OR10H1 (Homo sapiens) = target: T8, OR10H1 (Homo sapiens) (UniProt Q9Y4A9)
T8 sequence (whole entry): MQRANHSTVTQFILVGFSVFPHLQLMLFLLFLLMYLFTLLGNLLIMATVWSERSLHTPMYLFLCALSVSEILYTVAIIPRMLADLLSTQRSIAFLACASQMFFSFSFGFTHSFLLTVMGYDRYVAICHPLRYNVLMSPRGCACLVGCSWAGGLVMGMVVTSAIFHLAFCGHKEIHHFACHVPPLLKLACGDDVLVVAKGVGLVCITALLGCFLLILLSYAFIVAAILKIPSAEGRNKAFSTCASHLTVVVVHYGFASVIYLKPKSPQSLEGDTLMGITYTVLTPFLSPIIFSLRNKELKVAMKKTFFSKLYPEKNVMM
Outline: as §1

OR10H2 (Homo sapiens) = target: T9, OR10H2 (Homo sapiens) (UniProt O60403)
T9 sequence (whole entry): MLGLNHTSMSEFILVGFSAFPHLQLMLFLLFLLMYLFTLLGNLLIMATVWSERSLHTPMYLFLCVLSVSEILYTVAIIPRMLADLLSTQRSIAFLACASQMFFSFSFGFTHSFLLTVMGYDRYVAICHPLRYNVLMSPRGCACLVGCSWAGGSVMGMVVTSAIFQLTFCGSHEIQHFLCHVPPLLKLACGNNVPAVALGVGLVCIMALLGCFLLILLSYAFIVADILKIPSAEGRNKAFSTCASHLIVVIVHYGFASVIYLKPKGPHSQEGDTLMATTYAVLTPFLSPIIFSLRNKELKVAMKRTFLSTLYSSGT
Outline: as §1

OR10H3 (Homo sapiens) = target: T10, OR10H3 (Homo sapiens) (UniProt O60404)
T10 sequence (whole entry): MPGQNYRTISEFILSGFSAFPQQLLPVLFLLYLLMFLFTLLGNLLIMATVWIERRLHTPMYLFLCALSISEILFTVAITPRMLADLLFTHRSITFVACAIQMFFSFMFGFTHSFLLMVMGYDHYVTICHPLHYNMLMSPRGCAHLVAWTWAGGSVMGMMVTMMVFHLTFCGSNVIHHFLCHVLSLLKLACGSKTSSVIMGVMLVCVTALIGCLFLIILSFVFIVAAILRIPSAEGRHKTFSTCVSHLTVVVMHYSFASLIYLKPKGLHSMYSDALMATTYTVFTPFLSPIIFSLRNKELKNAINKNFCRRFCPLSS
Outline: as §1

OR10H4 (Homo sapiens) = target: T11, OR10H4 (Homo sapiens) (UniProt Q8NGA5)
T11 sequence (whole entry): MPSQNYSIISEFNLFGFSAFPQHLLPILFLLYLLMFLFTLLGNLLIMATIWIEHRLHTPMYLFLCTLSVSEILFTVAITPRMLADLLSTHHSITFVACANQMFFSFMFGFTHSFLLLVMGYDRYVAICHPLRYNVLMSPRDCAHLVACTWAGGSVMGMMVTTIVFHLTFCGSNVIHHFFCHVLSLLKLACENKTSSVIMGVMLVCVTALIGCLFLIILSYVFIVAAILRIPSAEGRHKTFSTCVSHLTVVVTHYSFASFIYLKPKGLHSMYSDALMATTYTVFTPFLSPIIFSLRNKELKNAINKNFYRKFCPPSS
Outline: as §1

OR10H5 (Homo sapiens) = target: T12, OR10H5 (Homo sapiens) (UniProt Q8NGA6)
T12 sequence (whole entry): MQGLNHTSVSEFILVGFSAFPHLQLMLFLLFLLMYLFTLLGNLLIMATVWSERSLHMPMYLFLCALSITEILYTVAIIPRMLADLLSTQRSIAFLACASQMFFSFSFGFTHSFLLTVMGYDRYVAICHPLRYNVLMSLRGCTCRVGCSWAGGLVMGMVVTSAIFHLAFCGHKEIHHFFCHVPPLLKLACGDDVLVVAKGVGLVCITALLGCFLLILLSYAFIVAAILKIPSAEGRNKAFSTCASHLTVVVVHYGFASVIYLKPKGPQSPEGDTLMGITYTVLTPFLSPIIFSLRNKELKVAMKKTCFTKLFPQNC
Outline: as §1

OR10J1 (Homo sapiens) = target: T13, OR10J1 (Homo sapiens) (UniProt P30954)
T13 sequence (whole entry): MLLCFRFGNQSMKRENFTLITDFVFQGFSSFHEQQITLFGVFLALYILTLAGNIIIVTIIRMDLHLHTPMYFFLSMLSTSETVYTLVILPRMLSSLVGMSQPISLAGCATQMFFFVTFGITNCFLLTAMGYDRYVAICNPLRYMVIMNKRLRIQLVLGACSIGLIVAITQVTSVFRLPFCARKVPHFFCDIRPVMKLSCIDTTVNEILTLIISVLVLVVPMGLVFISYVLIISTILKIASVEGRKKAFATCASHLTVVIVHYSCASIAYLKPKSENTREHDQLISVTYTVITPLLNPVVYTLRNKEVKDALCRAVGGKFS
Outline: as §1

OR10J3 (Homo sapiens) = target: T14, OR10J3 (Homo sapiens) (UniProt Q5JRS4)
T14 sequence (whole entry): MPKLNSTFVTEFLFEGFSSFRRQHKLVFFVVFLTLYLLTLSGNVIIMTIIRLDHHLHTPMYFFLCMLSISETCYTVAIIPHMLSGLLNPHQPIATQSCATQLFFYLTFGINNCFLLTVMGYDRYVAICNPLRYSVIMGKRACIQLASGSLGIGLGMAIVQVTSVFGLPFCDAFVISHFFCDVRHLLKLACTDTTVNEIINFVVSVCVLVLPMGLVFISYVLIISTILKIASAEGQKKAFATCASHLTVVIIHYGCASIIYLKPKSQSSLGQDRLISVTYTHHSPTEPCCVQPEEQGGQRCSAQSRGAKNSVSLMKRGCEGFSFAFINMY
Outline: as §1

OR10J5 (Homo sapiens) = target: T15, OR10J5 (Homo sapiens) (UniProt Q8NHC4)
T15 sequence (whole entry): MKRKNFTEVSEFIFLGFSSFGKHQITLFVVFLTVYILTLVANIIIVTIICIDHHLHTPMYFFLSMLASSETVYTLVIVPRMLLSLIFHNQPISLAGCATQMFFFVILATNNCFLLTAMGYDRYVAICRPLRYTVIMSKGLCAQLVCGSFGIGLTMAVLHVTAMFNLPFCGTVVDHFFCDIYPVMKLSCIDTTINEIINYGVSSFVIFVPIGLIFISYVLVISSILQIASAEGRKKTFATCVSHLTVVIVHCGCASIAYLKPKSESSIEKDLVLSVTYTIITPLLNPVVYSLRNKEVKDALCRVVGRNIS
Outline: as §1

OR10K1 (Homo sapiens) = target: T16, OR10K1 (Homo sapiens) (UniProt Q8NGX5)
T16 sequence (whole entry): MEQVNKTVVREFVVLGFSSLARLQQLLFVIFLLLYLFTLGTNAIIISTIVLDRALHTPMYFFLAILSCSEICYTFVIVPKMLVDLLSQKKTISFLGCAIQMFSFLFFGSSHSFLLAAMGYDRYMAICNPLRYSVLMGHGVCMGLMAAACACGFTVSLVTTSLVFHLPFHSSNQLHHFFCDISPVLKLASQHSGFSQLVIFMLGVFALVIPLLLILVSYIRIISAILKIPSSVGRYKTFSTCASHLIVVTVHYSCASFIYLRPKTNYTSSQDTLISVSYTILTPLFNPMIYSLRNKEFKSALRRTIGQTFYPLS
Outline: as §1

OR10P1 (Homo sapiens) = target: T17, OR10P1 (Homo sapiens) (UniProt Q8NGE3)
T17 sequence (whole entry): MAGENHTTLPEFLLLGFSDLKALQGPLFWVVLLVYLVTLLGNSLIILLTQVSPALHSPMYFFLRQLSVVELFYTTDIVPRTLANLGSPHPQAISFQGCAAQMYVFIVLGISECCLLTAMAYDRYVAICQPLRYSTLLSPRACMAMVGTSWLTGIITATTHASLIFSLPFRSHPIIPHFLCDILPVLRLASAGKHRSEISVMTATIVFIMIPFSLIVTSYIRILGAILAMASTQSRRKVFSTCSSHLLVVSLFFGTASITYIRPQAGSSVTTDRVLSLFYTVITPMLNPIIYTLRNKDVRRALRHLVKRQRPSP
Outline: as §1

OR10Q1 (Homo sapiens) = target: T18, OR10Q1 (Homo sapiens) (UniProt Q8NGQ4)
T18 sequence (whole entry): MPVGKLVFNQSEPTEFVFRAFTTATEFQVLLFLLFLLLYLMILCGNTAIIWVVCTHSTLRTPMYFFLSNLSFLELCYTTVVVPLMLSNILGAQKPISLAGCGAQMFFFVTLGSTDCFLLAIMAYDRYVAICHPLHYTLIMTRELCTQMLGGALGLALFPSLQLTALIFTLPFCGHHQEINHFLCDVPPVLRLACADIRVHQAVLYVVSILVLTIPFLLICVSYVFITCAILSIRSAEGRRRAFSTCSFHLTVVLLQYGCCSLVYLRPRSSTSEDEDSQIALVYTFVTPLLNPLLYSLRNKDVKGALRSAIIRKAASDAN
Outline: as §1

Measured: odorant receptor agonist call

CCC1OC(C)=C(O)C1=O (stereo not given)
inactive: all assays above

c1ccccc1
inactive: OR10H1 (Homo sapiens) | OR10J5 (Homo sapiens)
